The target in data set [1] is Dual specificity protein kinase CLK3 (Homo sapiens, UniProt P49761). Description: Inhibition of CLK3 in human HeLa cells lysate pre incubated for 15 mins followed by ADP acyl phosphate probe addition and measured after 10 mins by LC-MS/MS analysis. In kind it is subcellular.
Data set [2] concerns the target Serine/threonine-protein kinase tousled-like 2 (Homo sapiens, UniProt Q86UE8). In words: Inhibition of TLK2 in human HeLa cells lysate at 50 uM pre incubated for 15 mins followed by ADP acyl phosphate probe addition and measured after 10 mins by LC-MS/MS analysis relative to control. Type of data set: subcellular. The note with it: time 25.0 min.
In data set [3] the target is Serine/threonine-protein kinase PLK1 (Homo sapiens, UniProt P53350). In words: Inhibition of PLK1 K2 site in human HeLa cells lysate pre incubated for 15 mins followed by ATP acyl phosphate probe addition and measured after 10 mins by LC-MS/MS analysis. In kind it is subcellular.
Data set [4] concerns the target Serine/threonine-protein kinase 16 (Homo sapiens, UniProt O75716). Description: Inhibition of MPSK1 in human HeLa cells lysate pre incubated for 15 mins followed by ATP acyl phosphate probe addition and measured after 10 mins by LC-MS/MS analysis. Type of data set: subcellular.
Data set [5] in a line: Cardiotoxicity in C57Bl/6 mouse assessed as vasculature instability in heart at 50 mg/kg, ip for 14 days by TUNEL assay. Type of data set: toxicity, organism-based. The note with it: in vivo, 336 h, time 14 day. The procedure, abridged: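 Mice were dosed i.p. at 50 mg/kg over 14 days. Heart sections from treated and control mice were stained by immunofluorescence for CD31 and by TUNEL, with DNase-treated sections as the TUNEL positive control.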

A short description of data set [6]: Inhibition of NEK6/7 in human HeLa cells lysate at 50 uM pre incubated for 15 mins followed by ADP acyl phosphate probe addition and measured after 10 mins by LC-MS/MS analysis relative to control. Conditions: 25 min, condition cancer.
Data set [7] has as its target T1, Serine/threonine-protein kinase 4 (Homo sapiens) (UniProt Q13043).
T1 sequence (whole entry): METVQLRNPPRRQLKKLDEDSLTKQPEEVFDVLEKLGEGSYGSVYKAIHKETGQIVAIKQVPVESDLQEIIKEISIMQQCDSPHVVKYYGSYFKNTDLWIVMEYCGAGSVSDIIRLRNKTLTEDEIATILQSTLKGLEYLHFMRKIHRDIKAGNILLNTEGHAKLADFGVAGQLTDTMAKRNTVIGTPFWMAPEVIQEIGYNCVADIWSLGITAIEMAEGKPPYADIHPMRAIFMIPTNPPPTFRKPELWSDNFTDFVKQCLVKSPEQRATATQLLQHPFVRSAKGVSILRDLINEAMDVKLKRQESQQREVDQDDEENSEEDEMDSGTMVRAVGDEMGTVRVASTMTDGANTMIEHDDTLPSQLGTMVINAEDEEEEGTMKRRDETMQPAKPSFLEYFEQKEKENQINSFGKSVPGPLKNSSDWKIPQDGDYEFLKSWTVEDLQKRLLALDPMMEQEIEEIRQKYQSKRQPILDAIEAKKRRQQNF
In words: Inhibition of MST1 in human HeLa cells lysate at 2 uM pre incubated for 15 mins followed by ATP acyl phosphate probe addition and measured after 10 mins by LC-MS/MS analysis relative to control. The note with it: time 25.0 min. In kind it is subcellular.

The target in data set [8] is Serine/threonine-protein kinase LATS1 (Homo sapiens, UniProt O95835). Description: Inhibition of LATS1 in human HeLa cells lysate pre incubated for 15 mins followed by ATP acyl phosphate probe addition and measured after 10 mins by LC-MS/MS analysis. Type of data set: subcellular.
Data set [9] deals with EKC/KEOPS complex subunit TP53RK (Homo sapiens, UniProt Q96S44). Description: Inhibition of PRPK in human HeLa cells lysate pre incubated for 15 mins followed by ATP acyl phosphate probe addition and measured after 10 mins by LC-MS/MS analysis. Type of data set: subcellular.
In data set [10] the target is Serine/threonine-protein kinase 3/4 (Homo sapiens, UniProt Q13043+Q13188). Description: Inhibition of MST1/2 in human HeLa cells lysate pre incubated for 15 mins followed by ATP acyl phosphate probe addition and measured after 10 mins by LC-MS/MS analysis. Type of data set: subcellular.
Data set [11] concerns the target T2, Serine/threonine-protein kinase D3 (Homo sapiens) (UniProt O94806).
T2 sequence (whole entry): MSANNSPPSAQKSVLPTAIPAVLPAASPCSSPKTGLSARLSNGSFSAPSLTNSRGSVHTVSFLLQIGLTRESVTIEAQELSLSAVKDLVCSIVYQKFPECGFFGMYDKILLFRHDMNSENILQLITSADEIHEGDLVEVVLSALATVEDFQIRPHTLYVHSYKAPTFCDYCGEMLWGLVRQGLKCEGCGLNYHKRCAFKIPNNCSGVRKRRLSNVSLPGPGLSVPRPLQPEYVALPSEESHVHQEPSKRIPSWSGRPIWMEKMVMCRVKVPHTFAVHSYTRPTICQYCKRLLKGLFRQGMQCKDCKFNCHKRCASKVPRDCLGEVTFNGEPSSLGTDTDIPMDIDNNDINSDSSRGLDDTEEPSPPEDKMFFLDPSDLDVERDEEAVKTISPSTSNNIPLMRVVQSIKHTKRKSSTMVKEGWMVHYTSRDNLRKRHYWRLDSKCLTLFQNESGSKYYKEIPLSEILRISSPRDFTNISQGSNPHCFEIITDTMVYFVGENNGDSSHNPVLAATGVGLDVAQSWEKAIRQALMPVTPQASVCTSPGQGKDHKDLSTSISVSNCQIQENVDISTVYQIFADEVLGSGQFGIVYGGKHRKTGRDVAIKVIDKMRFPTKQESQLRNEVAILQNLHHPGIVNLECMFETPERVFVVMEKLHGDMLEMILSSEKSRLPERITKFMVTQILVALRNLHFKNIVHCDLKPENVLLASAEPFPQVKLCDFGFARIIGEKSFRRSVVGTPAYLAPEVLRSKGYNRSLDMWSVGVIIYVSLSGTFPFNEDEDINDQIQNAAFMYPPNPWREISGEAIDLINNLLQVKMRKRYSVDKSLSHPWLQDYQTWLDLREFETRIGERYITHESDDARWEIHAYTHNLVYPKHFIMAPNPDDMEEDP
In words: Inhibition of PKD3 in human HeLa cells lysate at 10 uM pre incubated for 15 mins followed by ADP acyl phosphate probe addition and measured after 10 mins by LC-MS/MS analysis relative to control. Conditions: time 25.0 min. In kind it is subcellular.

For data set [12], the system named is Lewis lung carcinoma. Description: Antitumor activity against PML knock down mouse LL2 cells allografted in C57Bl/6 mouse assessed as reduction tumor growth at 50 mg/kg, ip administered on day 7 post implantation measured after 17 days. In kind it is functional, organism-based. Conditions: time 10.0 day.

The source made the active and inactive calls. The calls are words filed in the database; no cut-off is given here.

Chain of EKC/KEOPS complex subunit TP53RK (Q96S44 whole entry, one chain of several): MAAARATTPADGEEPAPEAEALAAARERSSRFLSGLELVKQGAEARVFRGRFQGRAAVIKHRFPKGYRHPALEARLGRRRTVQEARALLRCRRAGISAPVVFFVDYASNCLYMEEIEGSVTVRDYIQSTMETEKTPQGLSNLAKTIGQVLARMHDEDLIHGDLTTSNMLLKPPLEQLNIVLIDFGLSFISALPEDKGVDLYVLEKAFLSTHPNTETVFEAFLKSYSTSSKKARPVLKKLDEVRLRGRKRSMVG
Chain of Dual specificity protein kinase CLK3 (P49761 whole entry): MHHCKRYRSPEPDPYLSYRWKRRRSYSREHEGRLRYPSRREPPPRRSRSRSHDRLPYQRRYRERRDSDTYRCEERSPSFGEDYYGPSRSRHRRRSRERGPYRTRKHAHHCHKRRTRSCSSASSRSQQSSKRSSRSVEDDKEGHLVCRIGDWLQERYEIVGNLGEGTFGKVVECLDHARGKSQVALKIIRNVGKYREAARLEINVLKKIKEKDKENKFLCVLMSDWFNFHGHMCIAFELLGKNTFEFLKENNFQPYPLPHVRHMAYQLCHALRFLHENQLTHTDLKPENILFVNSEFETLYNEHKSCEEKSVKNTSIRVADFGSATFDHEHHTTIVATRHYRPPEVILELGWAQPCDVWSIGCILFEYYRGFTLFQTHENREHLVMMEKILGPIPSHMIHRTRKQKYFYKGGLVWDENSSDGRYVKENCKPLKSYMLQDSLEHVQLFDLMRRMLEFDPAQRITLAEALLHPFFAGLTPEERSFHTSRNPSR
Chain of Serine/threonine-protein kinase PLK1 (P53350 whole entry): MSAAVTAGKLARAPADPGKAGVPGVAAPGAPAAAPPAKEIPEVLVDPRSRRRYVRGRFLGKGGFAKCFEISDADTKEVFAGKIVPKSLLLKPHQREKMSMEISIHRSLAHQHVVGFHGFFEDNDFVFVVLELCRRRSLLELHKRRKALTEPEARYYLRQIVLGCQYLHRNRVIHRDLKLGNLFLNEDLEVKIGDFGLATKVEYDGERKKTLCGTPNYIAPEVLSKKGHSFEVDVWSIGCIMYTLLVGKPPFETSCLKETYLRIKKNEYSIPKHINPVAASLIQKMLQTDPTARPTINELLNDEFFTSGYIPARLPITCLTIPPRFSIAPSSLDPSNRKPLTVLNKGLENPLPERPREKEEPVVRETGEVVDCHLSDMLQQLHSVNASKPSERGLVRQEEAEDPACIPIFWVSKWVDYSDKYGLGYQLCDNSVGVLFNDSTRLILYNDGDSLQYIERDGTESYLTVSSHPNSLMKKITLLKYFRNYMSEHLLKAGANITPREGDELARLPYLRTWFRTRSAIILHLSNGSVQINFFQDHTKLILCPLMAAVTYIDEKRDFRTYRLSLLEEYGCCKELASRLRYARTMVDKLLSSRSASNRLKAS
Chain of Serine/threonine-protein kinase 16 (O75716 whole entry): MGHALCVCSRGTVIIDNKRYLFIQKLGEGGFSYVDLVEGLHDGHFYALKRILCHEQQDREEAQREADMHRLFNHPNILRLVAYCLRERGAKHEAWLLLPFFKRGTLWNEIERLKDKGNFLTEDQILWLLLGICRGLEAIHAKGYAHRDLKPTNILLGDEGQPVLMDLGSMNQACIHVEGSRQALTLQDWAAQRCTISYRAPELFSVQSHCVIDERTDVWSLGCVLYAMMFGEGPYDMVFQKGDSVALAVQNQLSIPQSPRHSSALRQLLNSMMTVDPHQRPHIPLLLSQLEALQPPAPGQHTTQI
Chain of Serine/threonine-protein kinase tousled-like 2 (Q86UE8 whole entry, looked up): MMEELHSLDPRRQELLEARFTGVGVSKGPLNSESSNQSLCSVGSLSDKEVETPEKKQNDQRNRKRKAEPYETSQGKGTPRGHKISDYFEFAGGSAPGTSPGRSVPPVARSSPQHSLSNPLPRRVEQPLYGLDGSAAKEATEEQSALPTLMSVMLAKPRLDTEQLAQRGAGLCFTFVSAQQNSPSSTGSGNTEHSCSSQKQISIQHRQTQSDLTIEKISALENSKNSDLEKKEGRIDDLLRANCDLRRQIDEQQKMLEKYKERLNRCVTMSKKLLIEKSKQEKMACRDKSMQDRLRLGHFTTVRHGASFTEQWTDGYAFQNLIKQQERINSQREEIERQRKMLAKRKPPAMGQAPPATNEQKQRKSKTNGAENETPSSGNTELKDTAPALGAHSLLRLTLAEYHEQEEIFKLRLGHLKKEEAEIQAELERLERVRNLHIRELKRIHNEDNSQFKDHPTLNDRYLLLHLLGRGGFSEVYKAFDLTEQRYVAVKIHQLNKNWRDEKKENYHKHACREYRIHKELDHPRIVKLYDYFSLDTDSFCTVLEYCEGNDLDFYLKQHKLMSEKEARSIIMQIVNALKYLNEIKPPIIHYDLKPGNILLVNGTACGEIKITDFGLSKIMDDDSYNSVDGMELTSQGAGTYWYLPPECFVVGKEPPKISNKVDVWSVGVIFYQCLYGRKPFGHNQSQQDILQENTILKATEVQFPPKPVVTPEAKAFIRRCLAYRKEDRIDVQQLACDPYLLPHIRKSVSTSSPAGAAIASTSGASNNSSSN
Chain of Serine/threonine-protein kinase LATS1 (O95835 whole entry): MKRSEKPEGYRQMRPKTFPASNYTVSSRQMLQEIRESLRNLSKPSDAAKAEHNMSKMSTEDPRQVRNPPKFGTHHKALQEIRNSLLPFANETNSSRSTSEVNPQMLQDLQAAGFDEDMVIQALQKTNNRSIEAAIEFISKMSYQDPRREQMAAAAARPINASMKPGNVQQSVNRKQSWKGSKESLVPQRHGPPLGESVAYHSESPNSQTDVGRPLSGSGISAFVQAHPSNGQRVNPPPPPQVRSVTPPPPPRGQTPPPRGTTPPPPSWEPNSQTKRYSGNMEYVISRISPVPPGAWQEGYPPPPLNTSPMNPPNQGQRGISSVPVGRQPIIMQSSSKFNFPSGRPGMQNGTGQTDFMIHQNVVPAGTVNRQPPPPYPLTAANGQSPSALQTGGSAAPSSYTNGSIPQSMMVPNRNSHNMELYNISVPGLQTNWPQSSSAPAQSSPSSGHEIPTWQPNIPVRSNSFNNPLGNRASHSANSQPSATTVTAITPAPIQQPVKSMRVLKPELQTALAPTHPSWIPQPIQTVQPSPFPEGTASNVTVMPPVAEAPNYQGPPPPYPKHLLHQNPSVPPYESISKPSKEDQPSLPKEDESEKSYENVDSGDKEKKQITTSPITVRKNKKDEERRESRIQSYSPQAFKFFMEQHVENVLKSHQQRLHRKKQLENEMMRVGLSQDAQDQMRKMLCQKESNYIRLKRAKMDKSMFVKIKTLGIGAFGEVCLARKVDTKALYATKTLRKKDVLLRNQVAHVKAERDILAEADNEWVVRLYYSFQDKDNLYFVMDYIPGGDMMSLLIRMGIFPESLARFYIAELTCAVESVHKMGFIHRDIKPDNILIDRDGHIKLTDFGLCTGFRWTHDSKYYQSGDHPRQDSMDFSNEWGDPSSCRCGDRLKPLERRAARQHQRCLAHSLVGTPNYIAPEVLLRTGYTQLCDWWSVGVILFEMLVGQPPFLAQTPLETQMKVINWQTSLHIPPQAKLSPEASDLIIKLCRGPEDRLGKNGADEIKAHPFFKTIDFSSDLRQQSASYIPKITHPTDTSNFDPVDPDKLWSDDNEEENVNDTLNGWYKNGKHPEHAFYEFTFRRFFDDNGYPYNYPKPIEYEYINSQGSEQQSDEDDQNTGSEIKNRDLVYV

Take `CCOc1cc(N2CCC(O)CC2)ccc1Nc1ncc2c(n1)N(C)c1ccccc1C(=O)N2C`: the IC50 in data set [1], in [3], in data set [4], in [8], in [9] and in data set [10] was > 50 µM throughout. The inhibition in data set [2] was -2.4%; in data set [7], 2.2%; in [11] it was -6%. Moreover, in data set [5], the Activity result is recorded as “Non-Toxic”. The inhibition at 50 µM in data set [6] stood at 5.6%. The outcome in data set [12] was inactive.

Values taken from ChEMBL document CHEMBL5661979, “Pharmacological inhibition of BMK1 suppresses tumor growth through promyelocytic leukemia protein” (Cancer Cell, 2010).
